Assay results: PMC6243397 (ACS Chemical Biology, 2018)
Read-outs that look alike come from different tables or passages of the source.

Legend:
[1] = Stability control without microsomes; format: physicochemical; settings: microsomes replaced with PBS, percentage remaining relative to t0
[2] = Mouse liver microsome stability assay; format: in vitro ADME; settings: percentage remaining relative to t0
[3] = Hydrolytic stability in PBS; format: physicochemical; settings: pH 7.4, t1/2 in PBS, PBS pH 7.4, 37 °C
human GBM cell lines = test: Panel of human GBM cell lines, viability; format: cell-based
[4] = cited from earlier work
[5] = in vivo blood-brain barrier permeability; settings: CD-1 IGS, mouse, brain and serum, iv, 25 mg/kg
[6] = Assessment of hematological toxicity; format: in vivo, mouse; settings: single IV dose 125 mg/kg, 7 days post-treatment
Procedure, shortened: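 Mice received a single IV dose of 125 mg/kg test compound. Whole blood was collected 7 days post-dose and a complete blood count run per mouse (total WBC, lymphocytes, neutrophils). Four mice per cohort; error is SEM. Groups were compared with control by two-tailed two-sample Student's t test assuming equal variance.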

U87 cells = test: O6-methyldeoxyguanosine quantitation; format: cell-based, human; settings: 100 or 1000 μM, 8 h
Procedure, shortened: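 U87 cells were treated with 100 or 1000 μM test compound for 8 h. Genomic DNA was isolated, quantified and hydrolysed to deoxyribonucleosides. O6-methyldeoxyguanosine was quantitated by LC-MS/MS and expressed per 10 μg DNA.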

SMILES	stability (2 h, no microsomes) [1] [%]	stability (2 h, microsomes) [2] [%]	further results
CCN(CC)C(=O)c1ncn2c(=O)n(C)nnc12 [Compound 6]	95 ± 2	81 ± 1	
CCCCN(CCCC)C(=O)c1ncn2c(=O)n(C)nnc12 [Compound 7]	98 ± 3	1 ± 1	
Cc1ncn2c(=O)n(C)nnc12 [Compound 14]			half-life [3]: 40 h
Cn1nnc2c(Cl)ncn2c1=O [Compound 19]	91 ± 1	91 ± 3	
Cn1nnc2c(-c3ccccc3)ncn2c1=O [Compound 23]	103 ± 5	44 ± 2	
Cn1nnc2c(C(N)=O)ncn2c1=O [TMZ, temozolomide]	86 ± 4	87 ± 6	IC50 (human GBM cell lines; read-out: IC50 in cell lines with negligible MGMT expression): ≤ 50 µM; IC50 (human GBM cell lines; read-out: IC50 in cell lines with significant MGMT expression): > 300 µM; half-life in humans ([4]; humans): ~2 h; half-life in vivo and in aqueous solutions in vitro ([4]; in vivo and in aqueous solutions in vitro): ~2 h; Kp at 5 min [5]: 0.23 ± 0.03; myelosuppression / white blood cell count [6]: white blood cell (WBC) depletion relative to control mice; concentration of O6-methylated deoxyguanosine (U87 cells): Dose dependent increases
